# From ChEMBL document CHEMBL1921722, “In vitro and in vivo evaluation of select kahalalide F analogs with antitumor and antifungal activities” (Bioorg Med Chem, 2011)
# Activity calls are given as the source filed them.
# Legend:
# NCI-H23 [1] = assay: Antitumor activity against human NCI-H23 cells xenografted in mouse assessed as tumor cell killing at 4.7 mg/kg, ip qd for 4 days by MTT assay; assay type: functional, organism-based; set-up: dose 4.7 mg/kg
# Method in brief: (§1)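 Hollow-fiber assay in mice. Tumor lines were grown in RPMI-1640 with 10% FBS and 2 mM glutamine. Cells at 2 × 10^6 cells/ml were loaded into 1 mm PVDF fibers (500,000 Da cutoff), heat-sealed at 2 cm and held 24–48 h at 37 °C, 5% CO2 before implantation. Compound was given IP. Fibers were collected the day after the fourth treatment for MTT (OD 540 nm, group means). A ≥50% cut in percent net growth versus vehicle counted as positive.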
# [2] = Acute toxicity in ip dosed athymic nude mouse assessed as mortality after 24 days; assay type: organism-based; conditions: in vivo
# Method in brief: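 Female athymic nude mice, non-tumored; single IP injection, one mouse per dose level, 400, 200 and 100 mg/kg first, then 50, 25 and 12.5 mg/kg. Dose volume 0.1 ml/10 g body weight. Body weight and survival monitored; animals sacrificed on >20% weight loss or other significant toxicity.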
# SNB-75 = assay: Cytotoxicity against human SNB75 cells assessed as cell growth at 8 uM by sulforhodamine B assay relative to control; assay type: functional; conditions: read-out: Activity
# MDA-MB-231 = assay: Cytotoxicity against human MDA-MB-231 cells by sulforhodamine B assay; assay type: functional; conditions: for TGI: read-out: pTGI (converted)
# Method in brief: (§2)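 NCI Developmental Therapeutics Program 60-cell-line human tumor panel screen, run at NCI. A single-concentration pre-screen was followed by a five-concentration dose-response in 10-fold steps. GI50 is the concentration that reduces growth of treated cells to half that of untreated control cells. TGI is the concentration that completely halts growth.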
# SK-MEL-2 = assay: Cytotoxicity against human SK-MEL-2 cells assessed as cell growth at 80 nM by sulforhodamine B assay relative to control; assay type: functional; conditions: read-out: Activity
# LOX IMVI [3] = assay: Cytotoxicity against human LOXIMVI cells assessed as cell growth at 800 nM by sulforhodamine B assay relative to control; assay type: functional; conditions: read-out: Activity
# COLO 205 = assay: Cytotoxicity against human COLO205 cells assessed as cell growth at 80 nM by sulforhodamine B assay relative to control; assay type: functional; conditions: read-out: Activity
# Method in brief: (§3)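 Run at NCI in the DTP 60-cell-line human tumor panel by standard procedure. Compounds were first screened at a single concentration, then tested at five tenfold-spaced concentrations. GI50 is the concentration reducing treated-cell growth to half that of untreated controls; TGI is the concentration completely halting growth.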
# Malme-3M [4] = assay: Cytotoxicity against human MALME-3M cells by sulforhodamine B assay; assay type: functional; method in brief: as §2
# NCI-H23 [5] = assay: Cytotoxicity against human NCI-H23 cells assessed as cell growth at 8 nM by sulforhodamine B assay relative to control; assay type: functional; conditions: read-out: Activity
# PC-3 [6] = assay: Cytotoxicity against human PC3 cells assessed as cell growth at 80 nM by sulforhodamine B assay relative to control; assay type: functional; conditions: read-out: Activity
# A498 = assay: Cytotoxicity against human A498 cells by sulforhodamine B assay; assay type: functional; conditions: for TGI: read-out: pTGI (converted); method in brief: as §3
# Malme-3M [7] = assay: Cytotoxicity against human MALME-3M cells assessed as cell growth at 8 uM by sulforhodamine B assay relative to control; assay type: functional; conditions: read-out: Activity
# 786-0 = assay: Cytotoxicity against human 786-0 cells assessed as cell growth at 80 uM by sulforhodamine B assay relative to control; assay type: functional; conditions: read-out: Activity; method in brief: as §3
# SF-268 = assay: Cytotoxicity against human SF268 cells assessed as cell growth at 8 nM by sulforhodamine B assay relative to control; assay type: functional; conditions: read-out: Activity
# PC-3 [8] = assay: Cytotoxicity against human PC3 cells assessed as cell growth at 80 uM by sulforhodamine B assay relative to control; assay type: functional; conditions: read-out: Activity
# SF-539 [9] = assay: Cytotoxicity against human SF539 cells assessed as cell growth at 8 uM by sulforhodamine B assay relative to control; assay type: functional; conditions: read-out: Activity
# LOX IMVI [10] = assay: Antitumor activity against human LOXIMVI cells xenografted in mouse assessed as tumor cell killing at 4.7 mg/kg, ip qd for 4 days by MTT assay; assay type: functional, organism-based; set-up: dose 4.7 mg/kg; method in brief: as §1
# MDA-MB-435 = assay: Cytotoxicity against human MDA-MB-435 cells assessed as cell growth at 800 nM by sulforhodamine B assay relative to control; assay type: functional; conditions: read-out: Activity
# TK-10 = assay: Cytotoxicity against human TK10 cells assessed as cell growth at 80 uM by sulforhodamine B assay relative to control; assay type: functional; conditions: read-out: Activity
# SK-MEL-28 [11] = assay: Cytotoxicity against human SK-MEL-28 cells assessed as cell growth at 80 nM by sulforhodamine B assay relative to control; assay type: functional; conditions: read-out: Activity
# SK-OV-3 [12] = assay: Cytotoxicity against human SKOV3 cells assessed as cell growth at 800 nM by sulforhodamine B assay relative to control; assay type: functional; conditions: read-out: Activity
# Cryptococcus neoformans = assay: Antimicrobial activity against Cryptococcus neoformans ATCC 90113 by CLSI method; assay type: functional, organism-based
# SK-MEL-28 [13] = assay: Cytotoxicity against human SK-MEL-28 cells assessed as cell growth at 800 nM by sulforhodamine B assay relative to control; assay type: functional; conditions: read-out: Activity
# RXF 393 = assay: Cytotoxicity against human RXF393 cells by sulforhodamine B assay; assay type: functional; conditions: for TGI: read-out: pTGI (converted); method in brief: as §2
# SK-MEL-5 = assay: Cytotoxicity against human SK-MEL-5 cells assessed as cell growth at 8 uM by sulforhodamine B assay relative to control; assay type: functional; conditions: read-out: Activity
# EKVX = assay: Cytotoxicity against human EKVX cells assessed as cell growth at 8 nM by sulforhodamine B assay relative to control; assay type: functional; conditions: read-out: Activity
# [14] = tested on: Mycobacterium intracellulare; assay: Antimicrobial activity against Mycobacterium intracellular ATCC 23068 after 5 days by MABA assay; assay type: functional, organism-based; conditions: ATCC 23068, 120 h
# Method in brief: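 M. intracellulare was tested by a modified Franzblau method. Samples were serially diluted in 20% DMSO/saline, run in duplicate, and inocula were adjusted by OD630. […] IC50 is 50% growth inhibition; MIC is the lowest concentration with no detectable growth.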
# SK-OV-3 [15] = assay: Cytotoxicity against human SKOV3 cells assessed as cell growth at 80 uM by sulforhodamine B assay relative to control; assay type: functional; conditions: read-out: Activity
# SF-539 [16] = assay: Cytotoxicity against human SF539 cells assessed as cell growth at 80 uM by sulforhodamine B assay relative to control; assay type: functional; conditions: read-out: Activity
# OVCAR-4 = assay: Cytotoxicity against human OVCAR4 cells assessed as cell growth at 800 nM by sulforhodamine B assay relative to control; assay type: functional; conditions: read-out: Activity
# RPMI-8226 = assay: Cytotoxicity against human RPMI8226 cells assessed as cell growth at 80 uM by sulforhodamine B assay relative to control; assay type: functional; conditions: read-out: Activity
# NCI-H460 = assay: Cytotoxicity against human NCI-H460 cells assessed as cell growth at 8 uM by sulforhodamine B assay relative to control; assay type: functional; conditions: read-out: Activity
# UACC-257 = assay: Cytotoxicity against human UACC257 cells assessed as cell growth at 8 uM by sulforhodamine B assay relative to control; assay type: functional; conditions: read-out: Activity
# UACC-62 = assay: Cytotoxicity against human UACC62 cells assessed as cell growth at 80 nM by sulforhodamine B assay relative to control; assay type: functional; conditions: read-out: Activity
compound,measurement,setting,value
C/C=C1\NC(=O)[C@H](Cc2ccccc2)NC(=O)[C@@H](C(C)C)NC(=O)[C@@H]([C@@H](C)CC)NC(=O)[C@H](NC(=O)[C@H](NC(=O)[C@H](CCCNCc2ccc(N3CCOCC3)cc2)NC(=O)[C@H]2CCCN2C(=O)[C@H](NC(=O)[C@@H](NC(=O)[C@@H](NC(=O)[C@H](NC(=O)CCCC(C)C)C(C)C)[C@@H](C)O)C(C)C)C(C)C)[C@@H](C)CC)[C@@H](C)OC(=O)[C@H](C(C)C)NC1=O,Activity,NCI-H23 [1],inactive
same,MTD at 576 h,[2],12.5 mg/kg
same,growth at 8 µM,SNB-75,-80%
same,GI50,MDA-MB-231,2630 nM
same,LC50,MDA-MB-231,> 75900 nM
same,TGI,MDA-MB-231,15500 nM
same,growth at 0.08 µM,SK-MEL-2,101%
same,growth at 0.8 µM,LOX IMVI [3],100%
same,growth at 0.08 µM,COLO 205,95%
same,GI50,Malme-3M [4],1700 nM
same,TGI,Malme-3M [4]; read-out: pTGI (converted),3160 nM
same,growth at 0.008 µM,NCI-H23 [5],105%
same,growth at 0.08 µM,PC-3 [6],97%
same,GI50,A498,1580 nM
same,LC50,A498,7410 nM
same,TGI,A498,3470 nM
same,growth at 8 µM,Malme-3M [7],-71%
same,growth at 80 µM,786-0,-66%
same,growth at 0.008 µM,SF-268,98%
same,growth at 80 µM,PC-3 [8],-67%
same,growth at 8 µM,SF-539 [9],-89%
same,Activity,LOX IMVI [10],inactive
same,growth at 0.8 µM,MDA-MB-435,94%
same,growth at 80 µM,TK-10,-56%
same,growth at 0.08 µM,SK-MEL-28 [11],99%
same,growth at 0.8 µM,SK-OV-3 [12],-35%
same,IC50,Cryptococcus neoformans,1730 nM
same,MFC,Cryptococcus neoformans,10 µM
same,MIC,Cryptococcus neoformans,5 µM
same,growth at 0.8 µM,SK-MEL-28 [13],98%
same,GI50,RXF 393,1580 nM
same,LC50,RXF 393,> 75900 nM
same,TGI,RXF 393,3550 nM
same,growth at 8 µM,SK-MEL-5,-100%
same,growth at 0.008 µM,EKVX,102%
same,IC50,[14],> 20000 nM
same,MBC,[14],> 20 µM
same,MIC,[14],> 20 µM
same,growth at 80 µM,SK-OV-3 [15],-23%
same,growth at 80 µM,SF-539 [16],-63%
same,growth at 0.8 µM,OVCAR-4,79%
same,growth at 80 µM,RPMI-8226,-29%
same,growth at 8 µM,NCI-H460,-24%
same,growth at 8 µM,UACC-257,-76%
same,growth at 0.08 µM,UACC-62,103%
C/C=C1\NC(=O)[C@H](Cc2ccccc2)NC(=O)[C@@H](C(C)C)NC(=O)[C@@H]([C@@H](C)CC)NC(=O)[C@H](NC(=O)[C@H](NC(=O)[C@H](CCCNCc2ccc(F)c(C)c2)NC(=O)[C@H]2CCCN2C(=O)[C@H](NC(=O)[C@@H](NC(=O)[C@@H](NC(=O)[C@H](NC(=O)CCCC(C)C)C(C)C)[C@@H](C)O)C(C)C)C(C)C)[C@@H](C)CC)[C@@H](C)OC(=O)[C@H](C(C)C)NC1=O,Activity,NCI-H23 [1],inactive
same,MTD at 576 h,[2],12.5 mg/kg
same,growth at 8 µM,SNB-75,-73%
same,GI50,MDA-MB-231,1450 nM
same,LC50,MDA-MB-231,6920 nM
same,TGI,MDA-MB-231,3160 nM
same,growth at 0.08 µM,SK-MEL-2,101%
same,growth at 0.8 µM,LOX IMVI [3],108%
same,growth at 0.08 µM,COLO 205,90%
same,GI50,Malme-3M [4],1480 nM
same,growth at 0.008 µM,NCI-H23 [5],102%
same,growth at 0.08 µM,PC-3 [6],104%
same,GI50,A498,1320 nM
same,LC50,A498,4470 nM
same,TGI,A498,2450 nM
same,growth at 8 µM,Malme-3M [7],-77%
same,growth at 80 µM,786-0,-98%
same,growth at 0.008 µM,SF-268,97%
same,growth at 80 µM,PC-3 [8],-76%
same,growth at 8 µM,SF-539 [9],-93%
same,Activity,LOX IMVI [10],inactive
same,growth at 0.8 µM,MDA-MB-435,83%
same,growth at 80 µM,TK-10,-9%
same,growth at 0.08 µM,SK-MEL-28 [11],105%
same,growth at 0.8 µM,SK-OV-3 [12],-46%
same,IC50,Cryptococcus neoformans,950 nM
same,MFC,Cryptococcus neoformans,10 µM
same,MIC,Cryptococcus neoformans,5 µM
same,growth at 0.8 µM,SK-MEL-28 [13],75%
same,GI50,RXF 393,1350 nM
same,LC50,RXF 393,6310 nM
same,TGI,RXF 393,2950 nM
same,growth at 8 µM,SK-MEL-5,-100%
same,growth at 0.008 µM,EKVX,101%
same,IC50,[14],> 20000 nM
same,MBC,[14],> 20 µM
same,MIC,[14],> 20 µM
same,growth at 80 µM,SK-OV-3 [15],-75%
same,growth at 80 µM,SF-539 [16],-62%
same,growth at 0.8 µM,OVCAR-4,7%
same,growth at 80 µM,RPMI-8226,-21%
same,growth at 8 µM,NCI-H460,-71%
same,growth at 8 µM,UACC-257,-78%
same,growth at 0.08 µM,UACC-62,104%
